Published values collected from several papers.
Lines come from different studies, so protocols differ.
Medium: plasma

SMILES | system | conditions | Cmax
C=CC(=O)N1CC2CC(n3nc(-c4ccc(C(=O)Nc5ccccn5)cc4)c4c(N)ncnc43)CC2C1 (centres unmarked) | SCID mouse | oral, 0.2 mg/kg | 10.5 ng/mL
CC[C@H](C)[C@@H]1NC(=O)[C@@](C)(NC(=O)[C@H](CCCNC(=N)N)NC(=O)[C@H](CC(C)C)NC(=O)[C@@H](NC(=O)[C@H](CCC(N)=O)NC(=O)[C@H](CC(C)C)NC(C)=O)[C@@H](C)O)CCCC=CCCC[C@@](C)(C(=O)N[C@@H](CC(C)C)C(=O)N[C@@H](Cc2ccc3ccccc3c2)C(N)=O)NC(=O)[C@H](CCCNC(=N)N)NC(=O)[C@H](CCC(N)=O)NC1=O | male BALB/c mouse | intravenous, 15 mg/kg | 102 µM
COc1ccc([C@@]23Oc4cc(OC)cc(OC)c4[C@]2(O)[C@H](O)[C@H](C(=O)N(C)C)[C@H]3c2ccccc2)cc1 | mouse | intravenous, 5 mg/kg | ~11 µM
CN1CCC[C@H](CN2c3ccccc3Sc3ccccc32)C1.O=C(O)CCC(=O)O | mouse | oral, 64 mg/kg, single dose | 1540 ng/mL
COc1ccc(C(O)COc2ccc(-c3csc(-c4ccc(OCC(O)c5ccc(OC)c(OC)c5)cc4)n3)cc2)cc1OC (centres unmarked) | C57BL/6 mouse | oral, 30 mg/kg | 5980 ng/mL
Cc1nc(-c2cnc(NC(C)C)n(C)c2=O)ccc1Oc1ccnc(-c2cnn(C)c2)c1 | female mouse | oral, 7.5 mg/kg, single dose | 4450 ng/mL
CC(C)(C)c1ccc(O)c(CN(Cc2cc(C(C)(C)C)ccc2O)C2CCC(NC(N)=O)CC2)c1 (centres unmarked) | male C57BL/6 mouse | oral, 10 mg/kg, single dose | 1020 ng/mL
CS(=O)(=O)CCNCc1ccc(-c2ccc3ncnc(Nc4ccc(OCc5cccc(F)c5)c(Cl)c4)c3c2)o1 | nude mouse | oral, 50 mg/kg, single dose | 6470 ng/mL
